# PubChem BioAssay AID743238 (Broad Institute, 2013)
# In all, about 360,000 compounds went through this assay and about 200 (0.056%) were called active. Many of the other results were omitted from the sample, so actives are more common in it than they were. Unmarked numbers belong to inactive results.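 How the source made its calls: active means mean normalized replicate activation at least 10% and every replicate at or above 10%; inconclusive means only one of the two criteria met; inactive means mean below 10% and not all replicates reach 10%.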
# Test: activators of inactive X chromosome reactivation, primary screen, imaging, XiGFP fibroblasts, GFP high-content imaging, set 2 (AID 743238);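 further: 0% = median of on-plate neutral control wells and 100% = ellipticine 6 µM median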
# Conditions: XiGFP mouse fibroblasts, % GFP-positive cells imaging, 3 d; at 7.58 µM; hits give high values; cells co-treated with 5-aza-dC sensitizer; scaled so ellipticine positive control = 100%
# Procedure, shortened: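 assay system = SV40-immortalized XiGFP fibroblast cells, line 68-5-11 | buffer or medium = DMEM plus 5-aza-dC sensitizer | doses = single-point pinned compound dosing | times = 3-day compound exposure, then 15 min fixation at room temperature | benchmarks = positive control ellipticine, 6 µM final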
row,SMILES,activation
1,CCc1nc2ccc(C(=O)N3CCN(c4cccc(Cl)c4)CC3)cc2nc1CC,0.143%
2,C[C@H]1CN([C@@H](C)CO)C(=O)c2cccc(NC(=O)CCCCCC(=O)Nc3ccccc3N)c2O[C@@H]1CN(C)C(=O)NC1CCCCC1,-1.38%
3,CCC(=O)N1CC2(CCN(Cc3ccc(Cl)cc3)CC2)c2c(n(C)c3cc(OC)ccc23)[C@@H]1CO,0.134%
4,C[C@H](CO)N1C[C@H](C)[C@H](CN(C)S(=O)(=O)c2ccc(Cl)cc2)Oc2ccc(NC(=O)C3CCCCC3)cc2C1=O,-0.051%
5,Cc1noc(C)c1NC(=O)N(C)C[C@@H]1Oc2c(NC(=O)C3CCCCC3)cccc2C(=O)N([C@H](C)CO)C[C@@H]1C,-0.974%
6,C[C@@H](NC(=O)[C@H]1[C@H](CO)[C@H]2Cn3c(cccc3=O)[C@@H]1N2Cc1cccnc1)c1ccccc1,0.133%
7,C/C=C/c1ccccc1[C@H]1[C@@H](C#N)N(c2nc(CC)cs2)[C@@H]1CO,-0.0085%
8,C[C@H]1CN([C@@H](C)CO)C(=O)c2ccccc2-c2ccccc2CO[C@H]1CN(C)Cc1ccc(-c2ccccc2)cc1,0.132%
9,O=C(Nc1cccc(C(=O)O)c1)/C(=C\c1ccccc1)NC(=O)c1ccc(Br)o1,97.3% (active)
10,CNC[C@@H]1Oc2ccc(NC(=O)C3CCCCC3)cc2C(=O)N([C@@H](C)CO)C[C@H]1C,-1.11%
11,CNc1ccc([N+](=O)[O-])cc1C(=O)O,34.2% (active)
12,O=C(NCCc1c[nH]c2ccccc12)c1cc2ccccc2oc1=O,-0.0325%
13,CS(=O)(=O)N1[C@H](C#N)[C@H](c2ccccc2-c2ccc(F)cc2)[C@@H]1CO,0.0935%
14,COc1ccc(S(=O)(=O)N(C)C[C@@H]2Oc3ccc(NC(=O)CCN4CCOCC4)cc3CC(=O)N([C@@H](C)CO)C[C@@H]2C)cc1,-1.18%
15,CC(=O)N1[C@@H]2c3ccc(-c4ccccc4)c(=O)n3C[C@@H]2[C@@H](CO)[C@@H]1C(=O)NCc1ccccc1F,0.21%
16,COc1ccc(S(=O)(=O)Nc2cccc3c2O[C@H](CN(C)C(=O)Nc2cccc4ccccc24)[C@H](C)CN([C@@H](C)CO)C3=O)cc1,-0.983%
17,CSc1nnc(SCc2nc3sc(C(=O)O)c(C)c3c(=O)[nH]2)s1,0.212%
18,CCCN1[C@H](CO)[C@H](c2ccc(C#CC3CCCCC3)cc2)[C@@H]1CNC(=O)C1CC1,0.049%
19,O=C(C[C@@H]1C[C@H]2c3cc(NC(=O)Nc4ccccc4F)ccc3O[C@H]2[C@@H](CO)O1)NC1CCCCC1,-0.047%
20,COc1cccc(-c2cnc3c(c2)C(=O)N([C@H](C)CO)C[C@H](C)[C@H](CN(C)Cc2ccncc2)O3)c1,0.983%
21,COc1ccc2c3c(n(C)c2c1)[C@H](CO)N(C(C)=O)CC31CN(Cc2ccc(Cl)cc2)C1,-0.0005%

row,SMILES,activation
1,C[C@H](CO)N1C[C@H](C)[C@H](CN(C)C(=O)c2ccncc2)Oc2cc(C#CC3(O)CCCC3)ccc2S1(=O)=O,0.469%
2,Cc1ccc(NC(=O)c2cc([N+](=O)[O-])ccc2Cl)c(O)c1,0.0305%
3,C[C@@H]1CN([C@@H](C)CO)C(=O)c2cc(C#CC3CCCCC3)cnc2O[C@@H]1CN(C)Cc1cncnc1,-1.05%
4,C[C@H]1CN([C@@H](C)CO)C(=O)CCCn2cc(nn2)CO[C@H]1CN(C)C(=O)Nc1ccc(F)cc1,-0.396%
5,COc1ccc2c3c([nH]c2c1)[C@@H](CO)N(C(=O)c1ccccc1)CC31CCN(C(=O)Nc2cccc(F)c2)CC1,0.295%
6,COC(=O)C[C@H]1CC[C@@H](NC(=O)c2ccccc2)[C@@H](CO)O1,-0.033%
7,CCC(=C/c1sc2ccc3ccccc3c2[n+]1C)/C=C1\Sc2ccc3ccccc3c2N1C,68% (active)
8,CC(C)C#Cc1cnc2c(c1)C(=O)N([C@@H](C)CO)C[C@@H](C)[C@H](CN(C)C(=O)CCN1CCCCC1)O2,0.409%
9,C[C@@H]1CN([C@@H](C)CO)C(=O)c2cc(NS(=O)(=O)c3ccc(F)cc3)ccc2O[C@@H]1CN(C)C(=O)NC1CCCCC1,0.0955%
10,O=C(Nc1ccccc1F)N[C@@H]1CC[C@H](CCNC(=O)C2CC2)O[C@@H]1CO,0.587%
11,C[C@H]1CN([C@@H](C)CO)C(=O)c2cccc(NS(=O)(=O)c3ccc(F)cc3)c2O[C@@H]1CN(C)C,-0.0195%
12,C[C@H]1CN([C@@H](C)CO)C(=O)Cc2cc(NC(=O)Cc3ccccc3)ccc2O[C@@H]1CN(C)S(=O)(=O)c1ccc(Cl)cc1,-1.34%
13,COc1ccc(S(=O)(=O)N(C)C[C@@H]2Oc3ccc(NC(=O)Cc4ccccc4)cc3CC(=O)N([C@@H](C)CO)C[C@H]2C)cc1,-0.0685%
14,C[C@@H](NC(=O)C[C@H]1CC[C@H]2[C@H](COc3ccc(NS(=O)(=O)c4ccc(Cl)cc4)cc3C(=O)N2C)O1)c1ccccc1,-0.013%
15,COc1ccc(S(=O)(=O)Nc2ccc3c(c2)CC(=O)N([C@@H](C)CO)C[C@@H](C)[C@H](CN(C)S(=O)(=O)c2ccccc2)O3)cc1,0.178%
16,Cc1ccc(S(=O)(=O)Nc2ccc3c(c2)C(=O)N(C)[C@@H]2CC[C@@H](CC(=O)O)O[C@H]2CO3)cc1,0.151%
17,Cc1ccc(-c2ccc([C@H]3[C@H]4CN(S(=O)(=O)c5cccc(F)c5)CC(=O)N4[C@H]3CO)cc2)cc1,0.287%
18,C[C@H]1CN([C@@H](C)CO)C(=O)c2cc(C3=CCCC3)cnc2O[C@H]1CN(C)Cc1ccccc1C(=O)O,-0.072%
19,C/C=C/c1ccc2c(c1)O[C@H](CN(C)C(=O)Cc1cccnc1)[C@@H](C)CN([C@H](C)CO)S2(=O)=O,0.77%
20,O=C(C[C@@H]1CC[C@@H](NS(=O)(=O)c2ccc(F)cc2)[C@H](CO)O1)NCc1ccc(Cl)c(Cl)c1,0.0265%
21,C[C@H](CO)N1C[C@H](C)[C@H](CN(C)Cc2ccc(C(=O)Nc3ccccc3N)cc2)Oc2ccc(NC(=O)Nc3ccccc3)cc2CC1=O,0.0505%
